The values that follow come from ChEMBL document CHEMBL3351612, “Merremins A-G, resin glycosides from Merremia hederacea with multidrug resistance reversal activity” (J Nat Prod, 2014).

Molecules are shown by their SMILES.

Data set [1] is described as follows: Toxicity against human KB/VCR cells assessed as inhibition of cell growth at 25 uM incubated for 72 hrs by sulforhodamine B assay. The class given is cell-based. The conditions noted are these: read-out: GI. On the technique in general: In SRB staining, fixed cells bind dye roughly in proportion to their protein.
The nature of data set [2]: Multidrug resistance reversal activity in human KB/VCR cells assessed as reduction in vinblastine IC50 at 25 uM incubated for 72 hrs by sulforhodamine B assay relative to untreated control. The class given is functional. The essentials:
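KB/VCR cells seeded 24 h, then given vinblastine serial dilutions (0.125–1 μM) with or without 25 μM sample for 72 h at 37 °C, 5% CO2. Cells fixed in 10% TCA (4 °C, 1 h), stained 15 min with 0.4% SRB in 1% HOAc, dye dissolved in 10 mM Tris base, A510 read. Fold reversal = IC50 of drug alone / IC50 with sample.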

In the case of `CCCCCCCCCC(=O)O[C@H]1[C@H](O[C@@H]2[C@@H](O)[C@H]3OC(=O)CCCCCCCCC[C@H](CCCCC)O[C@@H]4O[C@H](C)[C@H](O)[C@H](O)[C@H]4O[C@@H]3O[C@H]2C)O[C@@H](C)[C@H](O[C@@H]2O[C@@H](C)[C@H](OC(=O)[C@@H](C)CC)[C@@H](O)[C@H]2O)[C@H]1O[C@@H]1O[C@H](CO)[C@@H](O)[C@H](O)[C@H]1O`, in data set [1], the inhibition at 72 h, 25 µM is 96.7%. `CCCCC[C@H]1CCCCCCCCCC(=O)O[C@H]2[C@H](O[C@H]3[C@H](O1)O[C@H](C)[C@H](O)[C@@H]3O)O[C@@H](C)[C@H](O[C@@H]1O[C@@H](C)[C@H](O[C@@H]3O[C@@H](C)[C@H](OC(=O)[C@@H](C)CC)[C@@H](O)[C@H]3O)[C@@H](O[C@@H]3O[C@H](CO)[C@@H](O)[C@H](O)[C@H]3O)[C@H]1OC(=O)[C@@H](C)CC)[C@H]2O` [MURUCOIDIN IV]: in data set [1], the inhibition at 72 h, 25 µM came out at 97.5%. As for `CCCCC[C@H]1CCCCCCCCCC(=O)O[C@H]2[C@H](O[C@H]3[C@H](O1)O[C@H](C)[C@H](OC(C)=O)[C@@H]3O)O[C@@H](C)[C@H](O[C@@H]1O[C@@H](C)[C@H](O[C@@H]3O[C@@H](C)[C@H](OC(=O)[C@@H](C)CC)[C@@H](O)[C@H]3O)[C@@H](O[C@@H]3O[C@H](CO)[C@@H](O)[C@H](O)[C@H]3O)[C@H]1OC(=O)[C@@H](C)CC)[C@H]2O`, the inhibition at 72 h, 25 µM in data set [1] was 97.8%. In the case of `CCCCC[C@H]1CCCCCCCCCC(=O)O[C@H]2[C@H](O[C@H]3[C@H](O1)O[C@H](C)[C@H](O)[C@@H]3OC(C)=O)O[C@@H](C)[C@H](O[C@@H]1O[C@@H](C)[C@H](O[C@@H]3O[C@@H](C)[C@H](OC(=O)[C@@H](C)CC)[C@@H](O)[C@H]3O)[C@@H](O[C@@H]3O[C@H](CO)[C@@H](O)[C@H](O)[C@H]3O)[C@H]1OC(=O)[C@@H](C)CC)[C@H]2O`, the “Ratio IC50” value in data set [2] is recorded as 2.3. Moreover, in data set [1], the inhibition at 72 h, 25 µM was 0.91%.

As for `CCCCCCCCCC(=O)O[C@H]1[C@H](O[C@@H]2[C@@H](O)[C@H]3OC(=O)CCCCCCCCC[C@H](CCCCC)O[C@@H]4O[C@H](C)[C@H](OC(C)=O)[C@H](O)[C@H]4O[C@@H]3O[C@H]2C)O[C@@H](C)[C@H](O[C@@H]2O[C@@H](C)[C@H](OC(=O)[C@@H](C)CC)[C@@H](O)[C@H]2O)[C@H]1O[C@@H]1O[C@H](CO)[C@@H](O)[C@H](O)[C@H]1O`, the inhibition at 72 h, 25 µM in data set [1] stood at 96.6%.

For `CCCCC[C@H]1CCCCCCCCCC(=O)O[C@H]2[C@@H](O)[C@H](O[C@H]3[C@H](O1)O[C@H](C)[C@H](O)[C@@H]3O)O[C@@H](C)[C@@H]2O[C@@H]1O[C@@H](C)[C@H](O[C@@H]2O[C@@H](C)[C@H](OC(=O)[C@@H](C)CC)[C@@H](OC(=O)/C=C/c3ccccc3)[C@H]2O)[C@@H](O[C@@H]2O[C@H](CO)[C@@H](O)[C@H](O)[C@H]2O)[C@H]1OC(=O)[C@@H](C)CC`, the inhibition at 72 h, 25 µM in data set [1] came out at 91.1%. For `CCCCCCCC(=O)O[C@H]1[C@H](O[C@@H]2[C@@H](O)[C@H]3OC(=O)CCCCCCCCC[C@H](CCCCC)O[C@@H]4O[C@H](C)[C@H](OC(C)=O)[C@H](O)[C@H]4O[C@@H]3O[C@H]2C)O[C@@H](C)[C@H](O[C@@H]2O[C@@H](C)[C@H](OC(=O)[C@@H](C)CC)[C@@H](O)[C@H]2O)[C@H]1O[C@@H]1O[C@H](CO)[C@@H](O)[C@H](O)[C@H]1O`, the inhibition at 72 h, 25 µM in data set [1] worked out at 93.8%. Consider `CCCCC[C@@H](CCCCCCCCCC(=O)OC)O[C@@H]1O[C@H](C)[C@H](O)[C@H](O)[C@H]1O[C@@H]1O[C@@H](C)[C@H](O[C@@H]2O[C@@H](C)[C@H](O[C@@H]3O[C@@H](C)[C@H](OC(=O)[C@@H](C)CC)[C@@H](O)[C@H]3O)[C@@H](O[C@@H]3O[C@H](CO)[C@@H](O)[C@H](O)[C@H]3O)[C@H]2O)[C@@H](O)[C@H]1O`, for which the “Ratio IC50” value in data set [2] was 2.5. In addition, the inhibition at 72 h, 25 µM in data set [1] was found to be 0.23%. In the case of `CCCCC[C@H]1CCCCCCCCCC(=O)O[C@H]2[C@@H](O)[C@H](O[C@H]3[C@H](O1)O[C@H](C)[C@H](O)[C@@H]3O)O[C@@H](C)[C@@H]2O[C@@H]1O[C@@H](C)[C@H](O[C@@H]2O[C@@H](C)[C@H](OC(=O)[C@@H](C)CC)[C@@H](O)[C@H]2O)[C@@H](O[C@@H]2O[C@H](CO)[C@@H](O)[C@H](O)[C@H]2O)[C@H]1OC(=O)[C@@H](C)CC` [MURUCOIDIN V], the “Ratio IC50” value in data set [2] is 142.5. The inhibition at 72 h, 25 µM in data set [1] turned out to be 7.72%.

Turning to `CCCCC[C@H]1CCCCCCCCCC(=O)O[C@H]2[C@@H](O)[C@H](O[C@H]3[C@H](O1)O[C@H](C)[C@H](O)[C@@H]3O)O[C@@H](C)[C@@H]2O[C@@H]1O[C@@H](C)[C@H](O[C@@H]2O[C@@H](C)[C@H](O)[C@@H](O)[C@H]2O)[C@@H](O[C@@H]2O[C@H](CO)[C@@H](O)[C@H](O)[C@H]2O)[C@H]1OC(=O)[C@@H](C)CC`, in data set [2], the “Ratio IC50” value was found to be 15.8. Besides, the inhibition at 72 h, 25 µM in data set [1] is -0.08%.
